Laboratory results published in ChEMBL document CHEMBL1139315, “Search for new pharmacophores for antimalarial activity. Part II: synthesis and antimalarial activity of new 6-ureido-4-anilinoquinazolines” (Bioorg Med Chem, 2009).
In brackets after ≈: the same amount, converted by molar mass.

Legend:
Plasmodium falciparum [1] = test: Antimalarial activity as schizonticidal activity after 48 hrs against chloroquine-sensitive Plasmodium falciparum 3D7; type: functional; conditions: 3D7, 48 h
Method in brief: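 3D7 ring stages synchronized with 5% sorbitol; 3% cell suspension at 1% parasitaemia added to duplicate wells of diluted compound (DMSO stock 5 mg/mL, diluted in RPMI). Incubated at 37 °C under CO2 for more than 40 h. Giemsa-stained thin smears counted by light microscopy; MIC = lowest concentration giving 100% inhibition of schizont maturation against untreated control.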

[2] = test system: Plasmodium yoelii nigeriensis; test: (§1) Antimalarial activity as reduced parasitaemia against Plasmodium yoelii nigeriensis MDR infected Swiss mice (Mus musculus) at 100 mg/kg peroral dose […]; type: functional; set-up: scale not given: the % may be the effect or the level left; conditions: route oral
Method in brief: (§2)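 Swiss mice (25 g, either sex), five per group, infected with 1 × 10^6 parasitized cells on day 0. Aqueous suspension given orally from day 0 to day 4; vehicle-only group as control. Parasitaemia read from tail-vein thin blood smears, reported as mean % parasitaemia on day 4 and day 7.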

Plasmodium yoelii = test: Antimalarial activity as reduced parasitaemia against chloroquine-resistant Plasmodium yoelii infected Swiss mice (Mus musculus) at 100 mg/kg peroral dose for 4 days; type: functional; set-up: scale not given: the % may be the effect or the level left; conditions: route oral
Plasmodium falciparum [3] = test: Antimalarial activity after 72 hrs against chloroquine-sensitive Plasmodium falciparum 3D7 infected erythrocytes by MSF assay; type: functional, organism-based; conditions: 3D7, 72 h
Method in brief: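 P. falciparum 3D7 kept in RPMI with gentamicin 40 µg/mL, Fungizone 0.25 µg/mL and 10% FBS (pH 7.2) at 37 °C under CO2. Twofold serial dilutions over seven concentrations, top 10–500 ng/mL, duplicate wells; 2.5% haematocrit, 0.5% parasitaemia; 72 h. SYBR Green I in lysis buffer (Tris pH 7.5, EDTA, saponin, Triton X-100), 1 h at room temperature, fluorescence read; IC50 by logit regression.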

[4] = Selectivity index, ratio of CC50 for african green monkey (Cercopithecus aethiops) Vero C1008 cells to IC50 for chloroquine-sensitive Plasmodium falciparum 3D7; type: functional
Method in brief: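 Vero C1008 cells exposed to serially diluted compound, highest 100 µg/mL, for 72 h; MTT read-out; CC50 = concentration killing 50% of cells. SI = CC50/IC50, with IC50 from the SYBR Green I assay on 3D7.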

[5] = test system: Plasmodium yoelii nigeriensis; test: Antimalarial activity as reduced parasitaemia against Plasmodium yoelii nigeriensis MDR infected Swiss mice (Mus musculus) at 100 mg/kg peroral dose for 4 days; type: functional; set-up: scale not given: the % may be the effect or the level left; conditions: route oral; method in brief: as §2
Mus musculus = test: Toxicity against Plasmodium yoelii nigeriensis MDR infected Swiss mice (Mus musculus) assessed as death at 100 mg/kg, perorally; type: organism-based; set-up: dose 100 mg/kg, route oral; conditions: in vivo, po
[6] = test system: Plasmodium yoelii nigeriensis; test: as §1; type: functional; set-up: scale not given: the % may be the effect or the level left; conditions: route oral; method in brief: as §2; remark: listed apart in the source

| SMILES | MIC (Plasmodium falciparum [1]) [µg/mL] | other results |
| --- | --- | --- |
| COc1ccc(Nc2ncnc3ccc(NC(=O)Nc4cccc(C(C)=O)c4)cc23)cc1OC | 10 (≈ 21.9 µM) |  |
| O=C(Nc1ccc(Cl)cc1)Nc1ccc2ncnc(Nc3ccc(F)cc3)c2c1 | 0.5 (≈ 1.23 µM) | Activity [2]: 9.38%; Activity (Plasmodium yoelii): 1.18% |
| Cc1ccc(NC(=O)Nc2ccc3ncnc(Nc4ccc(F)cc4)c3c2)cc1Cl | 0.5 (≈ 1.19 µM) | Activity [2]: 4.06%; Activity (Plasmodium yoelii): 2.8% |
| COc1cccc(Nc2ncnc3ccc(NC(=O)Nc4cccc(C(C)=O)c4)cc23)c1 | 10 (≈ 23.4 µM) |  |
| O=C(Nc1ccc(Br)cc1)Nc1ccc2ncnc(Nc3ccc(F)cc3)c2c1 | 10 (≈ 22.1 µM) |  |
| O=C(Nc1cc(Cl)cc(Cl)c1)Nc1ccc2ncnc(Nc3cccc(C(F)(F)F)c3)c2c1 | 10 (≈ 20.3 µM) |  |
| O=C(Nc1ccc(Cl)c(C(F)(F)F)c1)Nc1ccc2ncnc(Nc3cccc(C(F)(F)F)c3)c2c1 | 0.25 (≈ 0.475 µM) | IC50 (Plasmodium falciparum [3]): 0.0023 µg/mL (≈ 0.00437 µM); Activity [2]: 30.5%; Ratio CC50/IC50 [4]: 1194; Activity [5]: 10% |
| COc1cccc(Nc2ncnc3ccc(NC(=O)Nc4cccc(C#N)c4)cc23)c1 | 10 (≈ 24.4 µM) |  |
| COc1cccc(Nc2ncnc3ccc(NC(=O)Nc4ccc(C)c(Cl)c4)cc23)c1 | 0.5 (≈ 1.15 µM) |  |
| Cc1ccc(NC(=O)Nc2ccc3ncnc(Nc4cccc(C(F)(F)F)c4)c3c2)cc1Cl | 10 (≈ 21.2 µM) |  |
| O=C(Nc1ccc(Cl)c(Cl)c1)Nc1ccc2ncnc(Nc3cccc(C(F)(F)F)c3)c2c1 | 0.25 (≈ 0.508 µM) | IC50 (Plasmodium falciparum [3]): 0.013 µg/mL (≈ 0.0264 µM); Ratio CC50/IC50 [4]: 69 |
| Cc1ccc(Nc2ncnc3ccc(NC(=O)Nc4ccc(Br)cc4)cc23)cc1 | 1 (≈ 2.23 µM) |  |
| N#Cc1cccc(NC(=O)Nc2ccc3ncnc(Nc4cccc(C(F)(F)F)c4)c3c2)c1 | 1 (≈ 2.23 µM) |  |
| O=C(Nc1ccc(Cl)cc1)Nc1ccc2ncnc(Nc3cccc(C(F)(F)F)c3)c2c1 | 0.25 (≈ 0.546 µM) | IC50 (Plasmodium falciparum [3]): 0.0674 µg/mL (≈ 0.147 µM); Ratio CC50/IC50 [4]: 35.9 |
| O=C(Nc1ccc(Cl)c(Cl)c1)Nc1ccc2ncnc(Nc3ccc(Cl)cc3)c2c1 | 0.5 (≈ 1.09 µM) |  |
| O=C(Nc1ccc(Cl)c(Cl)c1)Nc1ccc2ncnc(Nc3cccc(F)c3)c2c1 | 0.25 (≈ 0.565 µM) | IC50 (Plasmodium falciparum [3]): 0.0245 µg/mL (≈ 0.0554 µM); Ratio CC50/IC50 [4]: 221.5 |
| O=C(Nc1ccc(Cl)c(C(F)(F)F)c1)Nc1ccc2ncnc(Nc3cccc(F)c3)c2c1 | 0.5 (≈ 1.05 µM) | Activity [2]: 14.5%; Activity [5]: 22% |
| CC(=O)c1cccc(NC(=O)Nc2ccc3ncnc(Nc4ccc(C)cc4)c3c2)c1 | 2 (≈ 4.86 µM) |  |
| COc1ccc(Nc2ncnc3ccc(NC(=O)Nc4ccc(Br)cc4)cc23)cc1OC | 0.5 (≈ 1.01 µM) | Activity [2]: 26.5%; Activity [5]: 26.3% |
| COc1ccc(Nc2ncnc3ccc(NC(=O)Nc4ccc(C)c(Cl)c4)cc23)cc1OC | 0.25 (≈ 0.539 µM) | IC50 (Plasmodium falciparum [3]): 0.0223 µg/mL (≈ 0.0481 µM); Ratio CC50/IC50 [4]: 449 |
| COc1ccc(Nc2ncnc3ccc(NC(=O)Nc4cc(Cl)cc(Cl)c4)cc23)cc1OC | 0.25 (≈ 0.516 µM) | IC50 (Plasmodium falciparum [3]): 0.0832 µg/mL (≈ 0.172 µM); Activity [2]: 10.75%; Ratio CC50/IC50 [4]: 36.1; Activity [5]: 23.7% |

| SMILES | MIC (Plasmodium falciparum [1]) [µg/mL] | other results |
| --- | --- | --- |
| COc1ccc(Nc2ncnc3ccc(NC(=O)Nc4ccc(Cl)cc4)cc23)cc1OC | 0.5 (≈ 1.11 µM) |  |
| COc1ccc(Nc2ncnc3ccc(NC(=O)Nc4ccc(Cl)c(Cl)c4)cc23)cc1 | 2 (≈ 4.4 µM) |  |
| COc1ccc(Nc2ncnc3ccc(NC(=O)Nc4ccc(C(C)=O)cc4)cc23)cc1 | 2 (≈ 4.68 µM) |  |
| N#Cc1cccc(NC(=O)Nc2ccc3ncnc(Nc4cccc(Cl)c4)c3c2)c1 | 0.5 (≈ 1.21 µM) |  |
| O=C(Nc1ccc(Cl)c(Cl)c1)Nc1ccc2ncnc(Nc3cccc(Cl)c3)c2c1 | 0.5 (≈ 1.09 µM) |  |
| O=C(Nc1ccc(Br)cc1)Nc1ccc2ncnc(Nc3cccc(C(F)(F)F)c3)c2c1 | 2 (≈ 3.98 µM) | Activity (Mus musculus): Toxic; Activity [5]: 50.4% |
| O=C(Nc1ccc(Br)cc1)Nc1ccc2ncnc(Nc3ccccc3)c2c1 | 0.25 (≈ 0.576 µM) | IC50 (Plasmodium falciparum [3]): 0.173 µg/mL (≈ 0.399 µM); Ratio CC50/IC50 [4]: 132.5 |
| O=C(Nc1ccc(Cl)cc1)Nc1ccc2ncnc(Nc3ccccc3)c2c1 | 1 (≈ 2.57 µM) |  |
| COc1ccc(Nc2ncnc3ccc(NC(=O)Nc4ccc(Cl)c(C(F)(F)F)c4)cc23)cc1OC | 0.25 (≈ 0.483 µM) | IC50 (Plasmodium falciparum [3]): 0.0182 µg/mL (≈ 0.0351 µM); Activity [2]: 0.49%; Activity [6]: 99%; Ratio CC50/IC50 [4]: 345.8; Activity [5]: 0% |
| COc1ccc(Nc2ncnc3ccc(NC(=O)Nc4cccc(C#N)c4)cc23)cc1 | 2 (≈ 4.87 µM) |  |
| Cc1ccc(Nc2ncnc3ccc(NC(=O)Nc4cccc(C#N)c4)cc23)cc1 | 10 (≈ 25.4 µM) |  |
| Cc1ccc(Nc2ncnc3ccc(NC(=O)Nc4ccc(C)c(Cl)c4)cc23)cc1 | 0.5 (≈ 1.2 µM) | Activity [2]: 10.82%; Activity (Plasmodium yoelii): 3.38% |
| Cc1ccc(Nc2ncnc3ccc(NC(=O)Nc4ccc(Cl)c(Cl)c4)cc23)cc1 | 1 (≈ 2.28 µM) |  |
| O=C(Nc1ccc(Cl)c(Cl)c1)Nc1ccc2ncnc(Nc3ccccc3)c2c1 | 10 (≈ 23.6 µM) |  |
| N#Cc1cccc(NC(=O)Nc2ccc3ncnc(Nc4cccc(F)c4)c3c2)c1 | 0.5 (≈ 1.26 µM) | Activity (Mus musculus): Toxic; Activity [5]: 46.4% |
| O=C(Nc1ccc(Cl)cc1)Nc1ccc2ncnc(Nc3cccc(Cl)c3)c2c1 | > 10 |  |
| COc1ccc(Nc2ncnc3ccc(NC(=O)Nc4ccc(Br)cc4)cc23)cc1 | 1 (≈ 2.15 µM) |  |
| Cc1ccc(NC(=O)Nc2ccc3ncnc(Nc4ccccc4)c3c2)cc1Cl | 1 (≈ 2.48 µM) |  |
| Cc1ccc(NC(=O)Nc2ccc3ncnc(Nc4cccc(F)c4)c3c2)cc1Cl | 0.25 (≈ 0.593 µM) | IC50 (Plasmodium falciparum [3]): 0.147 µg/mL (≈ 0.348 µM); Ratio CC50/IC50 [4]: 76.6 |
| O=C(Nc1ccc(Br)cc1)Nc1ccc2ncnc(Nc3ccc(Cl)cc3)c2c1 | 1 (≈ 2.13 µM) |  |
| O=C(Nc1ccc(Cl)cc1)Nc1ccc2ncnc(Nc3cccc(F)c3)c2c1 | 0.5 (≈ 1.23 µM) | Activity [2]: 0.03%; Activity [6]: 99%; Activity [5]: 0% |

| SMILES | MIC (Plasmodium falciparum [1]) [µg/mL] | other results |
| --- | --- | --- |
| COc1ccc(Nc2ncnc3ccc(NC(=O)Nc4ccc(Cl)c(Cl)c4)cc23)cc1OC | 0.25 (≈ 0.516 µM) | IC50 (Plasmodium falciparum [3]): 0.0807 µg/mL (≈ 0.167 µM); Activity [2]: 14%; Ratio CC50/IC50 [4]: 74.5; Activity [5]: 41% |
| COc1ccc(Nc2ncnc3ccc(NC(=O)Nc4cccc(C#N)c4)cc23)cc1OC | 0.5 (≈ 1.14 µM) | Activity [2]: 23.2%; Activity [5]: 13.9% |
| O=C(Nc1ccc(Br)cc1)Nc1ccc2ncnc(Nc3cccc(F)c3)c2c1 | 0.5 (≈ 1.11 µM) |  |
| O=C(Nc1ccc(Cl)cc1)Nc1ccc2ncnc(Nc3ccc(Cl)cc3)c2c1 | 0.5 (≈ 1.18 µM) |  |
| COc1ccc(Nc2ncnc3ccc(NC(=O)Nc4ccc(C)c(Cl)c4)cc23)cc1 | 0.25 (≈ 0.576 µM) | IC50 (Plasmodium falciparum [3]): 0.05 µg/mL (≈ 0.115 µM); Ratio CC50/IC50 [4]: 114.9 |
| O=C(Nc1ccc(Br)cc1)Nc1ccc2ncnc(Nc3cccc(Cl)c3)c2c1 | 1 (≈ 2.13 µM) |  |
| Cc1ccc(NC(=O)Nc2ccc3ncnc(Nc4ccc(Cl)cc4)c3c2)cc1Cl | 1 (≈ 2.28 µM) |  |
| COc1ccc(Nc2ncnc3ccc(NC(=O)Nc4cccc(C(C)=O)c4)cc23)cc1 | 10 (≈ 23.4 µM) |  |
| Cc1ccc(Nc2ncnc3ccc(NC(=O)Nc4ccc(Cl)cc4)cc23)cc1 | 1 (≈ 2.48 µM) | IC50 (Plasmodium falciparum [3]): 0.0771 µg/mL (≈ 0.191 µM); Ratio CC50/IC50 [4]: 126.3 |
| O=C(Nc1ccc(Cl)c(Cl)c1)Nc1ccc2ncnc(Nc3ccc(F)cc3)c2c1 | 10 (≈ 22.6 µM) |  |
| COc1ccc(Nc2ncnc3ccc(NC(=O)Nc4ccc(Cl)cc4)cc23)cc1 | 0.25 (≈ 0.595 µM) | IC50 (Plasmodium falciparum [3]): 0.094 µg/mL (≈ 0.224 µM); Ratio CC50/IC50 [4]: 435.1 |
| O=C(Nc1cc(Cl)cc(Cl)c1)Nc1ccc2ncnc(Nc3cccc(F)c3)c2c1 | > 10 |  |
| Cc1ccc(NC(=O)Nc2ccc3ncnc(Nc4cccc(Cl)c4)c3c2)cc1Cl | 10 (≈ 22.8 µM) |  |
| CC(=O)c1ccc(NC(=O)Nc2ccc3ncnc(Nc4ccc(C)cc4)c3c2)cc1 | 2 (≈ 4.86 µM) |  |
| N#Cc1cccc(NC(=O)Nc2ccc3ncnc(Nc4ccccc4)c3c2)c1 | 0.5 (≈ 1.31 µM) |  |
| COc1ccc(Nc2ncnc3ccc(NC(=O)Nc4ccc(C(C)=O)cc4)cc23)cc1OC | 10 (≈ 21.9 µM) |  |
| COc1cccc(Nc2ncnc3ccc(NC(=O)Nc4ccc(Br)cc4)cc23)c1 | 2 (≈ 4.31 µM) |  |
| COc1cccc(Nc2ncnc3ccc(NC(=O)Nc4ccc(Cl)c(Cl)c4)cc23)c1 | 2 (≈ 4.4 µM) |  |
| COc1cccc(Nc2ncnc3ccc(NC(=O)Nc4ccc(C(C)=O)cc4)cc23)c1 | > 10 |  |
| COc1cccc(Nc2ncnc3ccc(NC(=O)Nc4ccc(Cl)cc4)cc23)c1 | 0.25 (≈ 0.595 µM) | IC50 (Plasmodium falciparum [3]): 0.159 µg/mL (≈ 0.377 µM); Ratio CC50/IC50 [4]: 378.9 |
| CCN(CC)CCCC(C)Nc1ccnc2cc(Cl)ccc12 (centres undefined) [CHLOROQUINE] | 0.125 (≈ 0.391 µM) |  |
